Measurements reported in ChEMBL document CHEMBL4041517 (Eur J Med Chem, 2017).

How the values were obtained:
[1] = biological target: T1, Amine oxidase [flavin-containing] A (Homo sapiens, UniProt P21397); experiment: Inhibition of recombinant human MAO-A using kynuramine as substrate by fluorescence spectrophotometry
T1 sequence (P21397 whole entry): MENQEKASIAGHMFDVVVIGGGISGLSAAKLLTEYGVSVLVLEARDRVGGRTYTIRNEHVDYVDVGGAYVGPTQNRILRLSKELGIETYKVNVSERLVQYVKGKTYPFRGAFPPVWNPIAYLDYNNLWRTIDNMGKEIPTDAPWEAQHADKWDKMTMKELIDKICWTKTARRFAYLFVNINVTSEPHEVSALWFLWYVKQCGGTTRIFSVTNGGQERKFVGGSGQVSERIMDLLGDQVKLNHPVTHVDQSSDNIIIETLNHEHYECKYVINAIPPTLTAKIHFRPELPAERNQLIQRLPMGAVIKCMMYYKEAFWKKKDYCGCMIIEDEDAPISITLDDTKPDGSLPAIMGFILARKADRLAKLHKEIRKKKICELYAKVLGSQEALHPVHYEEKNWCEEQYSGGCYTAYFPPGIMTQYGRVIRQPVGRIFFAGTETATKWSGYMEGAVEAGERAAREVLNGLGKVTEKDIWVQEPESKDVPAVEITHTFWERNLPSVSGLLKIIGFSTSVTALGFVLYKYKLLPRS

[2] = biological target: T2, Amine oxidase [flavin-containing] B (Homo sapiens, UniProt P27338); experiment: Inhibition of recombinant human MAO-B using kynuramine as substrate by fluorescence spectrophotometry
T2 sequence (P27338 whole entry): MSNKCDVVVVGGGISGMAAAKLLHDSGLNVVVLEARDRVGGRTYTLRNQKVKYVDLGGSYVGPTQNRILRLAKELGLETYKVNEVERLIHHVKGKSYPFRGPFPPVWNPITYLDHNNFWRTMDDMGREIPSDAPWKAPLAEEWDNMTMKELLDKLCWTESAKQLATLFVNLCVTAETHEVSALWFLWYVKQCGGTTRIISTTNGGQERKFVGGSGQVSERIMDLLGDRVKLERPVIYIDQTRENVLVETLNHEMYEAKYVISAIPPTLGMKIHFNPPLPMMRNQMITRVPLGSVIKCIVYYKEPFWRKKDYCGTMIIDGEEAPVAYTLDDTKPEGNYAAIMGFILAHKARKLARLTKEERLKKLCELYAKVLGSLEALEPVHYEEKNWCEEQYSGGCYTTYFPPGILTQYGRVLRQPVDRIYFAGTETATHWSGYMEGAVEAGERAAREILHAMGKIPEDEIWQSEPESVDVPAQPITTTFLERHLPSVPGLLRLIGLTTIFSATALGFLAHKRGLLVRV

[3] = species on record: Homo sapiens; experiment: Selectivity index, ratio of IC50 for recombinant human MAO-A to IC50 for recombinant human MAO-B
Summary of the method: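 Ratio of IC50 for MAO-A to IC50 for MAO-B. Each IC50 is the mean of triplicate fluorometric kynuramine-oxidation determinations on the recombinant human enzymes.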

[4] = biological target: T2, Amine oxidase [flavin-containing] B; experiment: Reversible inhibition of recombinant human MAO-B assessed as residual activity pre-incubated at 4 times IC50 for 15 mins followed by kynuramine addition measured after 20 mins by fluorescence spectrophotometric analysis relative to untreated control
Summary of the method: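 Recombinant MAO-B is preincubated with inhibitor for 15 min at 37 °C without dialysis. It is then diluted two-fold by adding kynuramine (50 final) and incubated 20 min at 37 °C. 4-Hydroxyquinoline is measured fluorometrically. Residual rate is compared with control; triplicates, mean ± SD.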

[5] = biological target: T2, Amine oxidase [flavin-containing] B; experiment: Reversible inhibition of recombinant human MAO-B assessed as residual activity pre-incubated at 4 times IC50 for 15 mins followed by dialysis for 24 hrs and subsequent kynuramine addition measured after 20 mins by fluorescence spectrophotometric analysis relative to untreated control
Summary of the method: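 Recombinant MAO-B is preincubated with inhibitor for 15 min at 37 °C, then dialysed for 24 h at 4 °C. It is then diluted two-fold by adding kynuramine (50 final) and incubated 20 min at 37 °C. 4-Hydroxyquinoline is read fluorometrically. Residual activity is compared with an inhibitor-free dialysed control; triplicates, mean ± SD. (R)-Deprenyl is run the same way.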

Structure (SMILES) | IC50 [1] [µM] | IC50 [2] [nM] | Ratio IC50 [3] | Activity [4] [%] | Activity [5] [%]
O=[N+]([O-])/C=C/c1cccc(OCc2ccc(C(F)(F)F)cc2)c1 | 6.6 | 106 | 62 |  | 
O=[N+]([O-])/C=C/c1cccc(OCc2ccc(Cl)cc2)c1 | 7.59 | 144 | 53 |  | 
O=[N+]([O-])/C=C/c1cccc(OCc2cccc(C(F)(F)F)c2)c1 | 8.78 | 273 | 32 |  | 
O=[N+]([O-])/C=C/c1cccc(OCc2ccccc2)c1 | 3.65 | 85 | 43 |  | 
O=[N+]([O-])/C=C/c1cccc(OCc2ccc(F)cc2)c1 | 6.46 | 39 | 166 | 37 | 38
Cc1cccc(COc2cccc(/C=C/[N+](=O)[O-])c2)c1 | 11.8 | 565 | 21 |  | 
O=[N+]([O-])/C=C/c1cccc(OCc2cccc(Cl)c2)c1 | 3.52 | 105 | 34 |  | 
O=[N+]([O-])/C=C/c1cccc(OCc2cccc(F)c2)c1 | 4.2 | 103 | 41 |  | 
O=[N+]([O-])/C=C/c1cccc(OCc2ccc(Br)cc2)c1 | > 100 | > 100000 |  |  | 
Cc1ccc(COc2cccc(/C=C/[N+](=O)[O-])c2)cc1 | 9.36 | 192 | 49 |  | 
O=[N+]([O-])/C=C/c1cccc(OCc2cccc(Br)c2)c1 | 6.63 | 262 | 25 |  | 
